Assay outcomes deposited in PubChem BioAssay by The Scripps Research Institute Molecular Screening Center.
FXN GAA850 act: FXN promoter activators, primary screen, cell-based, luciferase luminescence, HEK293 lucGAA850. HEK293 lucGAA850 FXN promoter luciferase reporter, 24 h; percent of 10 µM SAHA response. activation, % at 6 µM. hit rate 0.56% among 360,000. AID 540364, 2011;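 active = activation above the average of all compounds screened plus 3 SD, cutoff fixed separately per campaign, cut at about 7.5% in these data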
AHR act: AHR activators, primary screen, cell-based, luminescence, luciferase reporter, human; Aryl hydrocarbon receptor (Homo sapiens), P35869; AHR-responsive luciferase reporter cells; activation, % at 5 µM; hit rate 2.5% among 320,000; AID 2796, 2010; in the data active = activation above about 47%
Target sequence (P35869 whole entry, looked up): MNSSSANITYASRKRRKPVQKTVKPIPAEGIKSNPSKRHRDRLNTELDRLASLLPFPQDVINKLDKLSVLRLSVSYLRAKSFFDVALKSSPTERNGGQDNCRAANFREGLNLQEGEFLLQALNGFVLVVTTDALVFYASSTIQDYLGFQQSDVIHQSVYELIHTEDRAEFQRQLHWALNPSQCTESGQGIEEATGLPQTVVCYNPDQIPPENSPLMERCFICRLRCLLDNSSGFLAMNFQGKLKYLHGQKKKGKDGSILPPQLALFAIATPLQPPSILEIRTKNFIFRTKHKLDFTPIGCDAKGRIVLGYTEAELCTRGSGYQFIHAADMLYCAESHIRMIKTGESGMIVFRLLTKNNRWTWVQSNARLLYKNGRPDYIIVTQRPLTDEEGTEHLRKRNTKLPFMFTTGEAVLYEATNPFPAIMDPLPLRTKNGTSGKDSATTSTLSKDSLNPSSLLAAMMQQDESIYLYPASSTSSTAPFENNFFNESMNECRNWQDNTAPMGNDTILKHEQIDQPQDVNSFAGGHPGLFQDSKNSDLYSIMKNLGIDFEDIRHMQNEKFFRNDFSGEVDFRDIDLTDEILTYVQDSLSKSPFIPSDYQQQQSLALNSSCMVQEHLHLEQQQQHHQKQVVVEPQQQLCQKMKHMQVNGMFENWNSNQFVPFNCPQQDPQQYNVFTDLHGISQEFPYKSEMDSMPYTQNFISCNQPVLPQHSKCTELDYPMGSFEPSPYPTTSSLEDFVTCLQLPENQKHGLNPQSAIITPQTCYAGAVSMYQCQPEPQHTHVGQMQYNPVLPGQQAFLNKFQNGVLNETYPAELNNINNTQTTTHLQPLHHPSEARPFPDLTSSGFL
MC4R antag cAMP: MC4R antagonists of cAMP signaling, primary screen, cell-based, TR-FRET, antagonist arm of biased-ligand search; Melanocortin receptor 4 (Homo sapiens), P32245; MC4R-expressing cells, MTII-stimulated cAMP, LANCE TR-FRET; inhibition, % at 6.5 µM; hit rate 0.48% among 360,000; AID 540295, 2011;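 active = inhibition above its plate's cutoff, the mean of tested wells on that plate plus 3 SD, cut at about 29% in these data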
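Material: human MC4R-expressing U2OS cells. Probe or stimulus: Melanotan II challenge. Dosing: 6.5 µM single dose. Times: 30-min compound, 1-h challenge, 1-h detection, room temperature. Technique: TR-FRET with Eu-cAMP and labeled anti-cAMP, 671 nm. Replication: singlicate.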
MC4R barr agon: MC4R agonists recruiting beta-arrestin, primary screen, cell-based, luminescence, agonist arm of biased-ligand search; hit rate 0.98% among 360,000; AID 540308, 2011; activation, % at 8.9 µM; U2OS MC4R beta-arrestin complementation; percent of melanotan II response, DMSO zero;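 active = activation above a per-plate cutoff, the mean activation of sample wells on that plate plus 3 SD, cut at about 8% in these data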
m5-HT2A agonist: mouse Htr2a agonists via beta-arrestin recruitment, primary screen, cell-based, luminescence | 5-hydroxytryptamine receptor 2A (Mus musculus), P35363 | CHO-K1 mHTR2A beta-arrestin complementation; percent of 30 µM serotonin response | activation, % at 7.6 µM | hit rate 0.66% among 360,000;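 active = activation above a run cutoff, the mean activation of all tested compounds plus 3 SD, cut at about 14% in these data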
Large screens that a line does not name were inactive. Only some compounds are listed: those with a hit (about 4.7% of all), similar ones and a draw of the others.

COc1ccccc1N(C)S(=O)(=O)c1ccc(C(=O)N(C)Cc2cccc(F)c2)cc1	none (no result: AHR act)
C=CCn1c(=N)n(CC(=O)c2ccc(OC)cc2)c2ccccc21	AHR act 67
O=C(O)c1cc2c(cc1NC(=O)c1ccccc1C(F)(F)F)OCCCO2	none
Clc1cccc(-c2nnc(-c3ccccc3)o2)c1	AHR act 65
Oc1[nH]c2c(Cl)cc(Cl)cc2c1N=NC(=S)NCC1CCCO1 (centres undefined)	AHR act 51
O=C(Nc1cc(S(=O)(=O)N2CCCCC2)ccc1N1CCOCC1)c1ccc(C(F)(F)F)cc1	none
O=C(CCCOc1ccccc1)Nc1ccc(Br)cc1	MC4R barr agon 8.6
Cc1cccc(N2CCN(S(=O)(=O)c3ccc4[nH]c(=O)ccc4c3)CC2)c1C	none
Cc1cc(/C=N/n2cnnc2)c(C)n1-c1ccc(Cl)cc1	none
CCOc1ccc(Nc2ncnc3c2cnn3C)cc1	none
O=C(Nc1ccc(-c2nc3cc(Cl)ccc3o2)cc1)C1CCCO1 (centres undefined)	AHR act 55
CCC1(C)OC(=O)N2CCc3c(C)[nH]c4c(C)ccc(c34)C21C (centres undefined)	AHR act 62
COC(=O)c1ccccc1NC(=O)c1cc2sccc2n1C	AHR act 65
COCCNC(=O)c1c(N)n(-c2ccccc2)c2nc3ccccc3nc12	none
COc1ccc2[nH]c(O)c(N=NC(=O)c3ccc(NS(=O)(=O)c4cccs4)cc3)c2c1	MC4R barr agon 9.0
CCN1C(=O)[C@H]2[C@@H](c3ccc(C(F)(F)F)cc3)N[C@]3(CCCN(Cc4cccn4C)C3=O)[C@H]2C1=O	none (no result: AHR act)
Cc1ccccc1Nc1nnc(SCc2nc3ccccc3c(=O)[nH]2)s1	none (no result: FXN GAA850 act, MC4R antag cAMP, MC4R barr agon, m5-HT2A agonist)
CC[C@@]12C(=O)N(c3ccc(OC)cc3)C(=O)N1[C@H](c1cccc(C)c1)[C@@H]1C(=O)N(Cc3ccccc3)C(=O)[C@@H]12	none
COc1ccc(Cl)cc1NC(=O)C/C(C)=N/NC(=O)CCc1ccccc1	none
Cc1cc(C(=O)NNC(=O)c2cccs2)c(C)o1	none
CCCCCNc1nc(N2CCCC2)c2c(c1C#N)CCN(C)C2	AHR act 59.5
COc1ccc(CCCNC(=O)C2(C)Cc3c(-c4ccc5c(c4)OCO5)ccnc3O2)cc1 (centres undefined)	none (no result: AHR act)
CC(NC(=O)/C(C#N)=C1\N=C(NC(=O)c2cccs2)c2ccccc21)c1ccccc1 (centres undefined)	none
Cc1cc(=O)n2nc(N3CCCC(C(=O)NC4CCC(C)CC4)C3)sc2n1 (centres undefined)	none
O=C(c1ccccc1)N1CCN(c2ncnc3c2cnn3-c2ccccc2)CC1	AHR act 61.4
CCOC(=O)c1c(C)[nH]c(C)c1S(=O)(=O)N(C)CC(=O)Nc1cc(C)ccc1OC	AHR act 55
O=C1c2ccccc2C(=O)N1CCCCCCc1ccccc1	none
O=C(CSc1nnc(-c2cccs2)o1)N1CCCCC1	none
N#Cc1nc(COc2ccccc2F)oc1NCCCn1ccnc1	AHR act 71
O=C(NCCN1CCN(C(=O)c2cccc(OC(F)F)c2)CC1)c1cccc(OC(F)F)c1	none
O=[N+]([O-])c1ccc(Cl)c(S(=O)(=O)Nc2cccc(-c3ccc(N4CCCC4)nn3)c2)c1	none
C=CCn1c(SCc2nc3ccccc3c(=O)[nH]2)nc2ccccc2c1=O	AHR act 60
Cc1cccc(C)c1NC(=O)Nc1nnc([C@@H]2C[C@H](O)[C@@H](CO)O2)s1	none (no result: AHR act)
CC(=O)NCCNc1nc2cc(-c3cscc3C)sc2c(=O)n1C	none (no result: AHR act)
CCOC(=O)C1C2C=CC3(CN(C4CCCC4)C(=O)C13)O2 (centres undefined)	none
Cc1ccc(C(=O)C(c2ccccc2)N2Cc3ccccc3C2=N)cc1 (centres undefined)	AHR act 65
Cc1ccc(S(=O)(=O)N2CCN(C(=O)COC(=O)/C=C/c3cccc([N+](=O)[O-])c3)CC2)c(C)c1	none (no result: AHR act)
COC(=O)/C=C/C(=O)Nc1cccnc1	none
Cc1ccc(-c2nc3ccccc3s2)cc1NC(=O)c1ccc2c(c1)OCO2	MC4R antag cAMP 38
CC(=O)C1=C(C)NC(SCC(=O)c2ccccc2)=C(C#N)C1c1ccco1 (centres undefined)	AHR act 107 (no result: FXN GAA850 act, MC4R antag cAMP, MC4R barr agon, m5-HT2A agonist)
CCC(C)(C)C1CCC(=NNC(=S)Nc2cccnc2)CC1 (centres undefined)	AHR act 69.2
O=C(Nc1ccc(Br)cc1)c1cccnc1N1CCCCC1	AHR act 50
CCn1c2ccc(Cl)cc2c2nc3ccccc3nc21	AHR act 52.9 (no result: FXN GAA850 act, MC4R antag cAMP, MC4R barr agon, m5-HT2A agonist)
COc1ccc(S(=O)(=O)Cc2ccc(C(=O)N3CCN(c4ccccn4)CC3)o2)cc1	none
C=Cc1ccc(Cn2c(C)c(C(=O)NCc3ccc4c(c3)OCCO4)sc2=O)cc1	none (no result: AHR act)
CCOC(=O)c1ccc(N2Cc3ccccc3C2=NC(=O)c2cccc([N+](=O)[O-])c2)cc1	FXN GAA850 act 7.8
CN1CCCC(C)(C(=O)Nc2ccc(-n3cccc3)cc2)C1 (centres undefined)	none (no result: AHR act)
COc1ccccc1S(=O)(=O)Cc1ccc(C(=O)N2CCN(c3ccccn3)CC2)o1	AHR act 66
Cc1cc(C(=O)Nc2ccc(Cl)cc2)c2ccccc2n1	AHR act 65.7
N#Cc1nc(COc2ccccc2)oc1NCCCn1ccnc1	AHR act 79
COc1ccc(/C=N/NC(=O)COc2ccc(Cl)cc2Cl)cc1Cn1nc(C)cc1C	MC4R barr agon 18
O=C(N/N=C\c1cn[nH]c1-c1ccc(Cl)cc1)c1cccs1	MC4R barr agon 8.8
COc1ccccc1OCc1nc(C#N)c(N2CCCC2)o1	AHR act 64.5
COC(=O)Cc1ccc(NC(=S)Nc2ccccn2)cc1	none
O=C(CSc1ccsc1[N+](=O)[O-])NCCc1ccccc1	AHR act 48.3
C/C(=N\Nc1ccccn1)c1ccc2c(c1)OCO2	AHR act 59
CC(C)/C=C1\CCc2c([nH]c3ccccc23)C1=O	AHR act 56.7
Clc1ccccc1OCc1nc(-c2ccc(Br)o2)no1	AHR act 61.1
O=C(Nc1cccc(F)c1)c1ccc(-c2ccccc2Cl)o1	AHR act 50
COc1ccc(OCc2cc(C(=O)NC(C)c3nc(C)cs3)no2)c(Cl)c1 (centres undefined)	none (no result: AHR act)
Cc1cc(C(=O)Nc2ccccc2N2CCOCC2)ccc1[N+](=O)[O-]	AHR act 72.1
COc1ccccc1-c1nnc(Nc2nc3c(OC)cccc3s2)o1	AHR act 110.7
O=C(O)c1cc(-c2ccc(/C=N/Nc3ccc(Cl)cc3)o2)ccc1Cl	AHR act 71
N#CC1=C(N)Oc2c(ccc3ccccc23)C1c1ccsc1 (centres undefined)	AHR act 59.5
COC(=O)C(C(=O)OC)c1cc2c(cc1CNS(=O)(=O)c1ccc(C)cc1)OCO2	none (no result: FXN GAA850 act, AHR act, MC4R antag cAMP, MC4R barr agon)
CCOc1cc(C(=O)CSc2nnc(CNc3ccc(Cl)cc3)o2)ccc1NC(=O)CC	MC4R barr agon 40
COCCNC(=O)C1CCCN(C(=O)COc2ccc(C(C)(C)C)cc2)CC1 (centres undefined)	none (no result: AHR act)
O=C(NCc1ccc(Cl)cc1)c1ccc(S(=O)(=O)N2CCCCC2)cc1	MC4R barr agon 9.4
CC(NC(=O)C(=O)N1CCCCC1)C(c1cccs1)N1CCN(c2ccccc2)CC1 (centres undefined)	none
Cc1ccc(CN2CCC(C)(Oc3cccc(Cl)c3)C2)cc1 (centres undefined)	none (no result: AHR act)
CN(C)CCNC(=O)c1cc2c(s1)-c1ccc(Cl)cc1SC2	MC4R barr agon 11.5 (no result: AHR act)
